Assay results published in ChEMBL document CHEMBL1629555, “Antimalarial activity of phenylthiazolyl-bearing hydroxamate-based histone deacetylase inhibitors” (Antimicrob Agents Chemother, 2008).
pIC50: −log10 of the molar value. The source made the active and inactive calls. The calls are words filed in the database; no cut-off is given here.

Legend:
[1] = Half life in human liver microsome by LC/MS analysis; format: ADME; conditions: liver microsomes
Mus musculus [2] = experiment: Toxicity in Plasmodium berghei-infected mouse assessed as mortality at single dose of 80 mg/kg/day, po for 3 days; format: organism-based; design: route oral; conditions: in vivo, 72 h
Plasmodium berghei [3] = experiment: Antimalarial activity against Plasmodium berghei infected in mouse assessed as effect on cure rate at single dose of 80 mg/kg/day, po for 3 days; format: functional, organism-based
Summary of the method: (§1)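 Mice were infected ip with 10^6 P. berghei-parasitized erythrocytes. The compound was given in hydroxyethylcellulose-Tween 20 vehicle, 5 mice per group, starting on day 3 post-infection. Regimens were once-daily or split daily oral doses over 3 days, subcutaneous dosing, or dosing over 7 days. Read-outs were posttreatment parasitemia on day 6 as a fraction of controls and the number of mice cured.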

Plasmodium falciparum [4] = experiment: Antimalarial activity against drug-resistant Plasmodium falciparum TM90C2A; format: functional, organism-based
Plasmodium falciparum [5] = experiment: Antimicrobial activity against Plasmodium falciparum W2 at […] in presence of azithromycin; format: functional
Summary of the method: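 In vitro fixed-ratio isobologram using a SYBR green I fluorescence assay. […] IC50s were standardized and FIC50 and ΣFIC50 calculated by the Berenbaum method. Reported as the average ΣFIC across dilutions or the average maximum ΣFIC, from at least 2 experiments.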

Plasmodium berghei [6] = experiment: Antimalarial activity against Plasmodium berghei infected in mouse assessed as effect on cure rate at 160 mg/kg/day for 3 days; format: functional, organism-based
Summary of the method: (§2)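 Mice were infected ip with 10^6 P. berghei-parasitized erythrocytes. The compound was given orally once daily on days 3, 4 and 5 post-infection in hydroxyethylcellulose-Tween 20 vehicle, alone or together with chloroquine, with 5 mice per dose group. Parasitemia (%) was read on days 3 and 6, and cures were counted as animals cured out of 5.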

Plasmodium berghei [7] = experiment: Antimalarial activity against Plasmodium berghei infected in mouse assessed as parasitemia level at 52 mg/kg/day for 3 days measured on day 6 in presence of 64 mg/kg/day chloroquine; format: functional; summary of the method: as §2
Plasmodium berghei [8] = experiment: Antimalarial activity against Plasmodium berghei infected in mouse assessed as parasitemia level at 320 mg/kg/day for 3 days measured on day 6 (reference value: 37%); format: functional; summary of the method: as §2
Plasmodium berghei [9] = experiment: Antimalarial activity against Plasmodium berghei infected in mouse assessed as parasitemia level at split dose of 320 mg/kg/day, po for 3 days measured on day 6 relative to control; format: functional
Summary of the method: (§3)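 Blood-stage P. berghei model: mice inoculated ip with 10^6 parasitized erythrocytes. Oral treatment for 3 days, with the daily dose split, in hydroxyethylcellulose-Tween 20 vehicle. Day-6 parasitemia expressed as a fraction of control parasitemia.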

Plasmodium falciparum [10] = experiment: Antimicrobial activity against Plasmodium falciparum W2 at […] in presence of 4 mg/kg chloroquine; format: functional
Plasmodium berghei [11] = experiment: Antimalarial activity against Plasmodium berghei infected in mouse assessed as effect on cure rate at split dose of 80 mg/kg/day, po for 3 days; format: functional, organism-based; summary of the method: as §1
Plasmodium falciparum [12] = experiment: Antimalarial activity against chloroquine-resistant Plasmodium falciparum FVO infected in Aotus lemurinus leminurus monkey assessed as reduction in parasitemia at 32 mg/kg/day, po for 3 days; format: functional, organism-based
Plasmodium berghei [13] = experiment: Antimalarial activity against Plasmodium berghei infected in mouse assessed as effect on cure rate at 52 mg/kg/day for 3 days measured on day 6 in presence of 64 mg/kg/day chloroquine; format: functional, organism-based; summary of the method: as §2
Plasmodium berghei [14] = experiment: Antimalarial activity against Plasmodium berghei infected in mouse assessed as parasitemia level at 32 mg/kg/day for 3 days measured on day 3 in presence of 3.6 mg/kg/day chloroquine (reference value: 0.46%); format: functional; summary of the method: as §2
Plasmodium berghei [15] = experiment: Antimalarial activity against Plasmodium berghei infected in mouse assessed as parasitemia level at 320 mg/kg/day for 3 days measured on day 3 (reference value: 0.46%); format: functional; summary of the method: as §2
Mus musculus [16] = experiment: Toxicity in Plasmodium berghei-infected mouse assessed as mortality at single dose of 20 mg/kg/day, po for 3 days; format: organism-based; design: route oral; conditions: in vivo, 72 h
Plasmodium berghei [17] = experiment: Antimalarial activity against Plasmodium berghei infected in mouse assessed as parasitemia level at 0.32 mg/kg/day for 3 days measured on day 3 in presence of 4 mg/kg/day chloroquine (reference value: 0.46%); format: functional
Plasmodium berghei [18] = experiment: Antimalarial activity against Plasmodium berghei infected in mouse assessed as effect on cure rate at 3.2 mg/kg/day for 3 days measured on day 6 in presence of 4 mg/kg/day chloroquine (reference value: 37%); format: functional, organism-based
Mus musculus [19] = experiment: Toxicity in Plasmodium berghei-infected mouse assessed as mortality at single dose of 40 mg/kg/day, po for 3 days; format: organism-based; design: route oral; conditions: in vivo, 72 h
Plasmodium berghei [20] = experiment: Antimalarial activity against Plasmodium berghei infected in mouse assessed as parasitemia level at 3.2 mg/kg/day for 3 days measured on day 3 in presence of 4 mg/kg/day chloroquine (reference value: 0.46%); format: functional
Plasmodium falciparum [21] = experiment: Antimalarial activity against chloroquine-resistant Plasmodium falciparum FVO infected in Aotus lemurinus leminurus monkey assessed as reduction in parasitemia at 8 mg/kg/day, po for 3 days; format: functional, organism-based
Plasmodium berghei [22] = experiment: Antimalarial activity against Plasmodium berghei infected in mouse assessed as parasitemia level at split dose of 80 mg/kg/day, po for 3 days measured on day 6 relative to control; format: functional; summary of the method: as §3
Plasmodium falciparum [23] = experiment: Antimalarial activity against drug-resistant Plasmodium falciparum D6 infected in Aotus lemurinus lemurinus monkey; format: functional, organism-based
[24] = Selectivity index, ratio of LC50 for mouse RAW264.7 cells to IC50 for Plasmodium falciparum; conditions: raw264.7
Plasmodium falciparum [25] = experiment: Antimalarial activity against chloroquine-resistant Plasmodium falciparum FVO infected in Aotus lemurinus […] monkey assessed as reduction in parasitemia at 16 mg/kg/day, po for 3 days; format: functional, organism-based
[26] = AUC in ICR mouse at 50 mg/kg/day, sc by LC/MS analysis; format: ADME, organism-based; design: route subcutaneous; conditions: plasma
Summary of the method: (§4)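 Male ICR mice, 8 weeks old, got one 50 mg/kg dose either orally or subcutaneously, with three groups of six mice per route. One mouse per group was killed at 15, 30 and 60 min and at 3, 6 and 24 h. Plasma was deproteinized with 2 volumes of acetonitrile and analysed by LC-MS/MS on a C18 column against 0–500 ng/ml standards, with parent and acid metabolite measured in the same sample. Each six-mouse group was treated as one "animal" and fitted to a two-compartment model. AUC was taken by the linear trapezoidal rule extrapolated to infinity, and Cmax and Tmax were read per "animal".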

Plasmodium berghei [27] = experiment: Antimalarial activity against Plasmodium berghei infected in mouse assessed as parasitemia level at 32 mg/kg/day for 3 days measured on day 3 (reference value: 0.46%); format: functional; summary of the method: as §2
Plasmodium berghei [28] = experiment: Antimalarial activity against Plasmodium berghei infected in mouse assessed as parasitemia level at split dose of 640 mg/kg/day, po for 3 days measured on day 6 relative to control; format: functional; summary of the method: as §3
Plasmodium berghei [29] = experiment: Antimalarial activity against Plasmodium berghei infected in mouse assessed as parasitemia level at split dose of 40 mg/kg/day, po for 3 days measured on day 6 relative to control; format: functional; summary of the method: as §3
Plasmodium berghei [30] = experiment: Antimalarial activity against Plasmodium berghei infected in mouse assessed as parasitemia level at 3.2 mg/kg/day for 3 days measured on day 6 (reference value: 37%); format: functional
[31] = Cmax in ICR mouse at 50 mg/kg/day, po by LC/MS analysis; format: ADME, organism-based; design: dose 50 mg/kg/day, route oral; conditions: in vivo; summary of the method: as §4
Plasmodium berghei [32] = experiment: Antimalarial activity against Plasmodium berghei infected in mouse assessed as parasitemia level at 0.32 mg/kg/day for 3 days measured on day 6 in presence of 4 mg/kg/day chloroquine (reference value: 37%); format: functional

Nc1cccc(-c2csc(NC(=O)CCCCCCC(=O)NO)n2)c1
half-life [1]: > 1 h
Activity (Mus musculus [2]): Non-toxic
Activity (Plasmodium berghei [3]): inactive
pIC50 (Plasmodium falciparum [4]): 9.22
fractional inhibitory concentration index (FICI) (Plasmodium falciparum [5]): 1.5
Activity (Plasmodium berghei [6]): inactive
Activity (Plasmodium berghei [7]): 0%
Activity (Plasmodium berghei [8]): 0.107%
fold change (FC) (Plasmodium berghei [9]): 0.004
fractional inhibitory concentration index (FICI) (Plasmodium falciparum [10]): 1.9
Activity (Plasmodium berghei [11]): inactive
inhibition (Plasmodium falciparum [12]): Active
Activity (Plasmodium berghei [13]): inactive
Activity (Plasmodium berghei [14]): 0.44%
Activity (Plasmodium berghei [15]): 0.52%
Activity (Mus musculus [16]): Non-toxic
Activity (Plasmodium berghei [17]): 0.72%
Activity (Plasmodium berghei [18]): inactive
Activity (Mus musculus [19]): Non-toxic
Activity (Plasmodium berghei [20]): 0.6%
inhibition (Plasmodium falciparum [21]): inactive
fold change (FC) (Plasmodium berghei [22]): 0.05
pIC50 (Plasmodium falciparum [23]): 9.10
selectivity ratio [24]: 1080
inhibition (Plasmodium falciparum [25]): inactive
AUC [26]: 3600 ng·h/mL
Activity (Plasmodium berghei [27]): 0.38%
fold change (FC) (Plasmodium berghei [28]): 0.001
fold change (FC) (Plasmodium berghei [29]): 0.32
Activity (Plasmodium berghei [30]): 40%
Cmax [31]: 2500 ng/mL
Activity (Plasmodium berghei [32]): 0.024%
